High-throughput results: PubChem, several laboratories
CSC inhib: cancer stem cell inhibition. cancer stem cell-like cells viability, luminescence. 300,000 compounds, 1.1% hits. AID 2717. inhibition, % at 7.5 µM; in the data active means inhibition above about 75%; tested in HMLE shEcad cells
MC4R barr agon: human MC4R agonism via beta-arrestin; P32245; U2OS MC4R beta-arrestin complementation, luminescence; percent of melanotan II response, DMSO zero; activation, % at 8.9 µM; 360,000 compounds, 0.98% hits; AID 540308;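 active means activation above a per-plate cutoff, the mean activation of sample wells on that plate plus 3 SD, cut at about 8% in these data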
TMEM16A act: mouse TMEM16A channel activation, primary screen. Q8BHY3. HEK293 TMEM16A/YFP-H148Q/I152L, iodide quench fluorescence; active compounds read low. B-score at 10 µM. 340,000 compounds, 0.3% hits. AID 623877;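 active means fluorescence-ratio B-score plate-corrected deviation score at least 3 library SD below zero, with starting fluorescence score within 5 deviations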;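 further: channel opened by trigger with iodide after compound preincubation; score built on the fluorescence ratio of max minus min over baseline; more negative score means more quench and so TMEM16A activation or potentiation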
Target sequence (Q8BHY3 whole entry, looked up): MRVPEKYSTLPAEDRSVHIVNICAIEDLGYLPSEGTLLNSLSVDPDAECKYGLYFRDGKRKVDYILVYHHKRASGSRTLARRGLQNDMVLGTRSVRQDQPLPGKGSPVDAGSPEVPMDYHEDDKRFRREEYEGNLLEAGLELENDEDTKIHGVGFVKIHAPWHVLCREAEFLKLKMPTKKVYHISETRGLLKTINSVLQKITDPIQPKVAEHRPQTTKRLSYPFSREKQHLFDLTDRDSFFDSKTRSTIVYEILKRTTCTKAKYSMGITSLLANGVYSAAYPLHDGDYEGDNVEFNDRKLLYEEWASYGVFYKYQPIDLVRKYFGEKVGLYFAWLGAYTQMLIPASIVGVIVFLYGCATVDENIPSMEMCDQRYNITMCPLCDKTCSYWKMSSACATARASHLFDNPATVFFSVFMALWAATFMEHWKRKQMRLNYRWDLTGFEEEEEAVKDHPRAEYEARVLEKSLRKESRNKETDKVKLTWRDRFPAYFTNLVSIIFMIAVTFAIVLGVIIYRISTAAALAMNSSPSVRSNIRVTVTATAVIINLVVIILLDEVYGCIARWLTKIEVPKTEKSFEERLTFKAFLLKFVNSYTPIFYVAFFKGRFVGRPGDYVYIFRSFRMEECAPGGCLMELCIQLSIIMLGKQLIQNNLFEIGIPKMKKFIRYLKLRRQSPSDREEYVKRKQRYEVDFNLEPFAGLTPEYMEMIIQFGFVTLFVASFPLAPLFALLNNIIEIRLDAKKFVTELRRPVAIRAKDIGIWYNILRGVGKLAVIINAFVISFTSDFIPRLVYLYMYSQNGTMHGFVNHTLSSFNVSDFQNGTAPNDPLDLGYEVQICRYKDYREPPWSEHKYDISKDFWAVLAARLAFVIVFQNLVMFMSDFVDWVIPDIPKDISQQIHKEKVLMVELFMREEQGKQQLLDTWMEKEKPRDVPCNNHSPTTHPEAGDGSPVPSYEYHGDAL
Beta apoptosis: blocks beta cell apoptosis; INS-1E cytokine-induced death, ATP luminescence, 48 h; percent of positive-control rescue, neutral wells zero; 300,000 compounds, 0.8% hits; protection from apoptosis, % (no concentration beside the values);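 active means Every replicate reaches about 75%, or at least half do and their mean reaches it too, limit read from the data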;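 further: higher means more ATP so stronger rescue from cytokine killing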
MC4R antag cAMP: human MC4R antagonism in cAMP assay. P32245. 360,000 compounds, 0.48% hits. inhibition, % at 6.5 µM. MC4R-expressing cells, MTII-stimulated cAMP, LANCE TR-FRET;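 active means inhibition above its plate's cutoff, the mean of tested wells on that plate plus 3 SD, cut at about 29% in these data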
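Assay system: human MC4R-expressing U2OS cells; reagent: Melanotan II stimulation of cells; dosing: 6.5 µM single dose; timing: compound 30 min, challenge 1 h, detection 1 h; signal: TR-FRET cAMP assay; replicates: one well per compound, no replicates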
TMEM16A inh: blocks the mouse calcium-activated chloride channel TMEM16A | Q8BHY3 | HEK293 TMEM16A/YFP iodide influx fluorescence, ionomycin | normalized B-score (activity score, 25-100; higher = stronger inhibition) at 10 µM | 310,000 compounds, 1.2% hits;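 active means ratio plate-corrected score three or more library SD toward inhibition, starting fluorescence score within five deviations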;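 further: score derived from kinetic fluorescence span divided by baseline fluorescence per well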
MC4R barr ag: human MC4R beta-arrestin agonism confirmation. activation, % at 8.9 µM. shares compounds with MC4R barr agon. U2OS MC4R beta-arrestin recruitment, luminescence; scaled DMSO 0%, Melanotan II 100%. 2,400 compounds, 31% hits;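 active means mean activation across replicates above the hit cutoff set in the earlier primary screen, cut at about 8% in these data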
MOR-DOR barr ag: activates mu-delta opioid heterodimer, MC4R agonist counter-screen; U2OS PathHunter beta-arrestin, beta-gal luminescence; percent of deltorphin B response, DMSO zero; activation, % at 9.2 µM; shares compounds with MC4R barr agon; 2,400 compounds, 5.8% hits;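 active means mean activation across replicates exceeds the hit threshold derived in the earlier primary screen, cut at about 18% in these data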
Each line names hits and unclear results; the compound was inactive in the other large screens (follow-up assays come after a bar, where shown). The list is not random: actives were taken first. Their share in the collection is about 3.8%.

Cc1nnnn1/C(=C\c1ccccc1)C(=O)OCC(=O)Nc1ccc(Cl)cc1F	MC4R barr agon 37 | MC4R barr ag 24 | MOR-DOR barr ag inactive
Cc1ccc2c(c1)C1CN(C)CCC1N2S(=O)(=O)c1cc(C(F)(F)F)ccc1Cl (centres undefined)	none (no result: TMEM16A inh)
CC(=O)Nc1cccc(C(=O)N2CCN(S(=O)(=O)c3ccc(C4CCCCC4)cc3)CC2)c1	none (no result: CSC inhib, Beta apoptosis, TMEM16A inh)
COc1cc(/C=C2\C(=N)N3N=C(S(C)(=O)=O)SC3=NC2=O)ccc1OC(=O)c1cccs1	none
COc1cccc(-c2cnc3c(NC=O)cc(-c4ccc(OC)cc4OC)cn23)c1	MC4R barr agon 14 (no result: CSC inhib, TMEM16A act, Beta apoptosis, TMEM16A inh) | MC4R barr ag 12 | MOR-DOR barr ag inactive
COC(=O)c1ccccc1NC(=O)[C@@H]1CCC(=O)N1C1OC(=O)c2c1ccc(OC)c2OC (some centres undefined)	none
CCOC(=O)c1c(C)[nH]c(C(=O)COC(=O)c2oc3ccc(OC)cc3c2C)c1C	none
Cc1nn(Cc2c(Cl)cccc2Cl)c(C)c1NC(=O)c1sc2ccccc2c1Cl	MC4R barr agon 45 | MC4R barr ag inactive | MOR-DOR barr ag inactive
O=C(COC(=O)c1cc2ccccc2cc1O)Nc1ccccc1F	MC4R barr agon 13 (no result: TMEM16A inh) | MC4R barr ag inactive | MOR-DOR barr ag inactive
CCc1ccc(CCC(=O)Nc2sc3c(c2C#N)CCCC3)o1	none
CSc1cccc(N2CC(C(=O)N(Cc3nnc(-c4ccccc4Cl)o3)C3CC3)CC2=O)c1 (centres undefined)	none
CCCN(CC(=O)Nc1ccccc1OC)C(=O)c1cc(-c2ccccc2)nn1-c1ccccc1	none (no result: TMEM16A inh)
CCCCCCc1cc2cc(S(=O)(=O)c3ccc(C)cc3)c(=O)oc2cc1O	CSC inhib 89, MC4R barr agon 22 | MC4R barr ag 9.6 | MOR-DOR barr ag inactive
CC[C@]12c3[nH]c4ccccc4c3CCN1C(=O)C(CC(=O)NCCC1=CCCCC1)C[C@@H]2C(=O)N1CCN(C(=O)c2ccco2)CC1 (some centres undefined)	none (no result: CSC inhib, TMEM16A act, TMEM16A inh)
O=C(c1cc(-c2ccc(O)cc2)on1)N1CCN(c2ccc(F)cc2)CC1	CSC inhib 111, MC4R barr agon 11 | MC4R barr ag inactive | MOR-DOR barr ag inactive
Cc1cc(NC(=O)NC(=O)c2ccccc2)no1	none (no result: Beta apoptosis)
Cc1ccc(S(=O)(=O)N(C)c2ccccc2C(=O)Nc2c(F)cccc2F)cc1	none (no result: Beta apoptosis)
Cc1ccc(/C=C/C(=O)Nc2sc3c(c2C#N)CCCC3)o1	MC4R barr agon 28 | MC4R barr ag inactive | MOR-DOR barr ag inactive
Cc1ccc(C(=O)NCCc2cc3ccc(C)c(C)c3[nH]c2=O)cc1[N+](=O)[O-]	MC4R barr agon 9.6 | MC4R barr ag inactive | MOR-DOR barr ag inactive
COc1ccccc1N=c1oc2c(OC)cccc2cc1C(=O)NCc1ccco1	MC4R barr agon 24, TMEM16A inh 25 | MC4R barr ag inactive | MOR-DOR barr ag 25
Cc1cc(-c2ccccc2)nc(Nc2nc3c(C)cccc3c(=O)[nH]2)n1	MC4R barr agon 19 (no result: CSC inhib, Beta apoptosis, TMEM16A inh) | MC4R barr ag inactive | MOR-DOR barr ag inactive
Cc1cc(F)ccc1-c1cc(C(=O)N2CCN(c3ccncc3)CC2)[nH]n1	none (no result: CSC inhib, TMEM16A act, Beta apoptosis, TMEM16A inh)
Cc1cc2oc3ccc(NCCCn4ccnc4)cc3c(=O)c2cc1C	MC4R barr agon 11 (no result: Beta apoptosis) | MC4R barr ag inactive | MOR-DOR barr ag inactive
CC(C)CN(CC(C)C)CC(O)COc1ccc([N+](=O)[O-])cc1 (centres undefined)	MC4R barr agon 10 | MC4R barr ag inactive | MOR-DOR barr ag inactive
CCn1cc(C(=O)N2CCCC(C(=O)c3cccc(C(F)(F)F)c3)C2)cn1 (centres undefined)	none (no result: CSC inhib, TMEM16A act, Beta apoptosis, TMEM16A inh)
CCC(C)c1ccc(OCC(=O)Nc2ccc3c(c2)C(=O)NC3=O)cc1 (centres undefined)	none
CCCCNC(=S)N(C)/N=C/c1ccc(F)cc1	none
CC(C)C(NC(=O)/C=C/c1cccc([N+](=O)[O-])c1)C(C)C	none
O=C(N/N=C/c1cccc([N+](=O)[O-])c1)c1c[nH]c2ccccc12	none
CCCN1CCc2c(sc3nc(SCC)n(-c4ccc(OC)cc4)c(=O)c23)C1	none (no result: CSC inhib, Beta apoptosis, TMEM16A inh)
O=C(OCC(=O)N1CCN(C(=O)c2ccco2)CC1)c1cc(-c2ccc(Cl)c(Cl)c2Cl)nc2ccccc12	MC4R barr agon 11 | MC4R barr ag inactive | MOR-DOR barr ag inactive
Cc1ccc2nc(-c3ccncc3)cc(-c3ccccc3)c2c1	none
COc1cc(OC)cc(C(=O)NC(=S)Nc2ccc(NC(=O)c3ccco3)cc2)c1	MC4R barr agon 12 | MC4R barr ag inactive | MOR-DOR barr ag inactive
CCN(CC)c1ccc2cc(C(=O)NCc3ccc(F)cc3)c(=N)oc2c1	MC4R barr agon 13 | MC4R barr ag inactive | MOR-DOR barr ag inactive
O=C(c1ccc(COc2ccccc2Br)o1)N1N=C(C(F)F)CC1(O)C(F)F (centres undefined)	MC4R barr agon 15 | MC4R barr ag inactive | MOR-DOR barr ag inactive
Cc1ccc(C(=O)c2coc3c2C(=O)C(=O)c2ccccc2-3)cc1	MC4R barr agon 16 | MC4R barr ag 17 | MOR-DOR barr ag inactive
COc1cc(/C=N/Nc2ccccc2[N+](=O)[O-])cc(OC)c1O	MC4R barr agon 10.0 | MC4R barr ag inactive | MOR-DOR barr ag inactive
O=C(NCc1csc2ccccc12)Nc1cc(Cl)cc(Cl)c1	MC4R barr agon 16 | MC4R barr ag inactive | MOR-DOR barr ag inactive
CC(=O)Nc1cc(-c2ccccc2)cn2c(-c3ccc(F)cc3)cnc12	MC4R barr agon 26 (no result: CSC inhib, TMEM16A act, Beta apoptosis, TMEM16A inh) | MC4R barr ag 27 | MOR-DOR barr ag inactive
O=C(Nc1ccccc1OC(F)F)c1oc2ccccc2c1COc1ccccc1	MC4R barr agon 27.0 | MC4R barr ag 13.8 | MOR-DOR barr ag inactive
C=CCSc1nc2c(c(=O)[nH]c(=O)n2C)n1Cc1ccc(C)cc1	MC4R barr agon 14 | MC4R barr ag inactive | MOR-DOR barr ag inactive
COc1cc(CCNC(=O)CCCn2c(=O)c3cccn3c3cccnc32)cc(OC)c1OC	none
CC1CCCC(NCC(O)COC(c2ccc(F)cc2)c2ccc(F)cc2)C1C (centres undefined)	CSC inhib 80, MC4R barr agon 18 | MC4R barr ag 16 | MOR-DOR barr ag 24
O=C(NC1CCSc2ccccc21)c1cccc([N+](=O)[O-])c1 (centres undefined)	none
O=C(N/N=C/c1ccc([N+](=O)[O-])o1)c1cc(-c2ccncc2)nc2ccccc12	none
CCN1C(=O)[C@@H]2[C@@H](c3ccc(SC4CCCCC4)cc3)N3CCCC[C@@]3(C(=O)OC)[C@@H]2C1=O	none
CCOC(=O)c1c(C)[nH]c(C(=O)N/N=C/c2ccc(OC)c(OC)c2)c1C	none
C=CCc1cccc(/C=N/NC(=O)CCCNc2ccc(C)cc2)c1O	MC4R barr agon 16 | MC4R barr ag inactive | MOR-DOR barr ag inactive
